Results on 15 molecules are retold here after ChEMBL document CHEMBL1157219, “Chalcones and other compounds from the exudates of Angelica keiskei and their cancer chemopreventive effects” (J Nat Prod, 2006).

In data set [1] the test system is Raji. Put plainly: Inhibition of TPA-induced EBV-early antigen activation in human Raji cells at 500 molar ratio relative to TPA. Type of data set: cell-based. Also noted: scale not given: the % may be the effect or the level left. The conditions noted are these: human gammaherpesvirus 4. In a few lines:
(§1)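 Raji cells incubated 48 h at 37 °C in medium with n-butyric acid (4 mM), TPA (32 pmol) and test compound at molar ratios to TPA (1000, 500, 100). Smears were stained for EBV-EA by indirect immunofluorescence. Induction is given as % of TPA-alone control (100%).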

Data set [2] in a line: Inhibition of TPA-induced EBV-early antigen activation in human Raji cells. Type of data set: cell-based, human gammaherpesvirus 4. In a few lines:
as §1

Data set [3] has as its system Raji. Put plainly: Inhibition of TPA-induced EBV-early antigen activation in human Raji cells at 1000 molar ratio relative to TPA. In kind it is cell-based. Also noted: scale not given: the % may be the effect or the level left. The conditions noted are these: human gammaherpesvirus 4. An outline of the steps: as §1
The test system of data set [4] is Raji. Put plainly: Inhibition of TPA-induced EBV-early antigen activation in human Raji cells at 100 molar ratio relative to TPA. In kind it is cell-based. More on the design: scale not given: the % may be the effect or the level left. The following applies: human gammaherpesvirus 4. An outline of the steps:
as §1

Data set [5] can be described thus: Cytotoxicity against human Raji cells assessed as cell viability at 1000 molar ratio. The conditions noted are these: read-out: Activity. Type of data set: cell-based. An outline of the steps: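 Raji cell viability was recorded as a percentage in the EBV-EA setup: 48 h at 37 °C with n-butyric acid (4 mM), TPA (32 pmol) and compound at 32 nmol (1000:1 molar ratio to TPA).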

Data set [6] in a line: Scavenging activity against (+/-)-(E)-methyl-2-[(E)-hydroxyimino]-5-nitro-6-methoxy-3-hexemide-induced NO generation in human Chang liver cells. Type of data set: functional. An outline of the steps:
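Human Chang liver cells (5 × 10^5/mL) were cultured in MEM Eagle medium for 3 days. Samples (350 nmol) were added 1 min before NOR 1 (350 nmol), then incubated 1 h in a CO2 incubator. Transformed cells were counted under light microscopy (×100, >250 cells). The inhibitory ratio is transformed % with NOR 1 alone divided by transformed % with NOR 1 plus sample, with NOR 1 taken as 1.0.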

Data set [7] deals with Raji. Put plainly: Inhibition of TPA-induced EBV-early antigen activation in human Raji cells at 10 molar ratio relative to TPA. More on the design: scale not given: the % may be the effect or the level left. In kind it is cell-based. The conditions noted are these: human gammaherpesvirus 4.
Data set [8] is filed under the species Mus musculus. Description: Inhibition of tumor promotion in mouse assessed as papilloma bearing mouse after 20 weeks. Type of data set: functional. An outline of the steps:
(§2)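 Two-stage mouse skin carcinogenesis using DMBA and TPA as promoter. Groups were 15 mice housed five per cage with water ad libitum. The percentage of papilloma-bearing mice was scored at 10 and 20 weeks of promotion in treated versus untreated groups.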

The species named for data set [9] is Mus musculus. Put plainly: Inhibition of tumor promotion in mouse assessed as papilloma bearing mouse after 10 weeks. In kind it is functional. An outline of the steps:
as §2

With `COc1ccc(C(=O)CCc2ccc(O)cc2)c2c1CCC(C)(C)O2` [DEOXYDIHYDROXANTHOANGELOL H], the Activity was 56.7% with Raji [1], 27.4% in the data set on Raji [3], 81.6% with Raji [4] and 100% with Raji [7]. The molecule also returned an IC50 in data set [2] of 563 molar ratio. In addition, the viability at 1000 molar ratio in [5] was determined as 60%. For the same molecule, the Ratio in data set [6] amounted to 1.6.

As to `CC(C)=CCc1c(O)ccc2ccc(=O)oc12` [OSTHENOL], the Activity in the data set on Raji [1] came out at 30.1%; with Raji [3], 0%; with Raji [4], 69.8%; in the data set with Raji [7], 90.6%. For the same molecule, the IC50 in [2] was 290 molar ratio. The viability at 1000 molar ratio in data set [5] is 70%. The Ratio in data set [6] was 2.

Turning to `CC1(C)[C@@H](O[C@H]2O[C@H](C(=O)O)[C@@H](O)[C@H](O)[C@H]2O[C@@H]2O[C@H](C(=O)O)[C@@H](O)[C@H](O)[C@H]2O)CC[C@]2(C)[C@H]3C(=O)C=C4[C@@H]5C[C@@](C)(C(=O)O)CC[C@]5(C)CC[C@@]4(C)[C@]3(C)CC[C@@H]12` [GLYCYRRHIZIN], the Activity in the data set with Raji [1] amounted to 63.3%; with Raji [3] it was 27.4%; with Raji [4] it was 83.3%; in the data set on Raji [7], 100%. The IC50 in data set [2] came to 572 molar ratio. The viability at 1000 molar ratio in data set [5] was > 80%. Moreover, in [6], the Ratio came to 2.2.

For the molecule `COc1cc(O)c2c(c1CC=C(C)C)O[C@H](c1ccc(O)cc1)CC2=O` [MUNDULEAFLAVANONE B], the Activity in the data set with Raji [1] was 24.9%; in the data set with Raji [3] it was 0%; in the data set on Raji [4] it was 66.7%; in the data set on Raji [7], 90.3%. This molecule also displayed an IC50 in data set [2] of 230 molar ratio. The viability at 1000 molar ratio in data set [5] amounted to 70%. In data set [6], the Ratio came out at 2.3.

Regarding `COc1ccc(C(=O)/C=C/c2ccc(O)cc2)c2c1CCC(C)(C)O2` [DEOXYXANTHOANGELOL H], the Activity was determined as 60.5% with Raji [1], 32.1% in the data set on Raji [3], 85.2% in the data set with Raji [4] and 100% with Raji [7]. Besides, the IC50 in [2] stood at 578 molar ratio. In addition, in data set [5], the viability at 1000 molar ratio came out at 60%. Moreover, the Ratio in data set [6] is on record as 1.5.

Regarding `CC1=C(/C=C/C(C)=C/C=C/C(C)=C/C(=O)O)C(C)(C)CCC1` [TRETINOIN], the Activity came to 49.3% in the data set on Raji [1], 15.3% with Raji [3], 76.3% with Raji [4] and 100% in the data set with Raji [7]. This molecule also returned an IC50 in [2] of 482 molar ratio. The viability at 1000 molar ratio in [5] turned out to be 60%.

As for `C=C[C@@H](O)C#CC#C[C@@H](O)/C=C\CCCCCCCCOC(C)=O`, the Activity in the data set with Raji [1] was 53.1%; in the data set on Raji [3], 18.7%; in the data set on Raji [4], 81.4%; with Raji [7], 100%. Moreover, the IC50 in [2] is 511 molar ratio. For the same molecule, the viability at 1000 molar ratio in data set [5] worked out at 60%. Further, the Ratio in [6] amounted to 1.2.

For the molecule `CC1(C)CCc2c(ccc(C(=O)/C=C/c3ccc(O)cc3)c2O)O1` [DORSMANNIN A], the Activity with Raji [1] amounted to 61.7%; in the data set with Raji [3] it was 34.2%; in the data set with Raji [4], 86%; with Raji [7] it was 100%. Moreover, the IC50 in data set [2] worked out at 583 molar ratio. For the same molecule, the viability at 1000 molar ratio in data set [5] stood at 60%. For the same molecule, in [6], the Ratio worked out at 1.9.

Consider `COc1c2occc2cc2ccc(=O)oc12` [METHOXSALEN], for which the Activity in the data set with Raji [1] was 55.2%; in the data set with Raji [3] it was 14.2%; with Raji [4], 83.1%; with Raji [7], 100%. Also, in data set [2], the IC50 stood at 490 molar ratio. For the same molecule, the viability at 1000 molar ratio in data set [5] came to 60%. Further, the Ratio in [6] is on record as 1.3.

Regarding `COc1c2ccoc2c(OC)c2oc(=O)ccc12` [ISOPIMPINELLIN], the Activity in the data set on Raji [1] was 57.4%; with Raji [3], 12.1%; with Raji [4], 81.5%; in the data set with Raji [7], 100%. In addition, in [2], the IC50 turned out to be 486 molar ratio. Also, the viability at 1000 molar ratio in data set [5] worked out at 60%. Also, in [6], the Ratio was 1.4.

Turning to `CC(C)=CCCC(C)(O)CCc1c(O)ccc(C(=O)/C=C/c2ccc(O)cc2)c1O` (stereo not given) [XANTHOANGELOL J], the Activity was found to be 12.5% in the data set with Raji [1], 0% with Raji [3], 66.8% in the data set with Raji [4] and 90.2% in the data set on Raji [7]. The IC50 in [2] is listed as 264 molar ratio. Moreover, the viability at 1000 molar ratio in data set [5] worked out at 70%. Moreover, in data set [6], the Ratio was 2.4.

`CC(C)=CCCC1(C)CCc2c(O)ccc(C(=O)/C=C/c3ccc(O)cc3)c2O1` (stereo not given): the Activity was 20.3% in the data set on Raji [1], 0% in the data set on Raji [3], 64.7% in the data set with Raji [4] and 87.3% in the data set with Raji [7]. Moreover, the IC50 in data set [2] stood at 273 molar ratio. For the same molecule, the viability at 1000 molar ratio in [5] is 70%. In addition, the Ratio in data set [6] is 2.4.

As to `CC(C)=CCC/C(C)=C/Cc1c(O)cc(O)c2c1O[C@H](c1ccc(O)cc1)CC2=O` [SOPHORAFLAVANONE A], the Activity was 18.5% with Raji [1], 0% with Raji [3], 56.4% in the data set on Raji [4] and 89.3% in the data set with Raji [7]. This molecule also returned an IC50 in data set [2] of 215 molar ratio. In addition, the viability at 1000 molar ratio in data set [5] was 70%. For the same molecule, in [6], the Ratio is 2.1.

For `CC(C)=CCc1c(O)ccc(C(=O)/C=C/c2ccc(O)cc2)c1O` [ISOBAVACHALCONE], the Activity in the data set on Raji [1] was 26.3%; in the data set on Raji [3], 0%; in the data set on Raji [4], 63%; with Raji [7] it was 98.4%. Also, in data set [2], the IC50 came to 320 molar ratio. The “inhibition (INH)” value in the data set filed under Mus musculus [8] amounted to 80%; in the data set listed under Mus musculus [9], 20%. The viability at 1000 molar ratio in [5] stood at 60%. In addition, in data set [6], the Ratio was 2.

For `CC1(C)N([O])C(c2ccc(C(=O)O)cc2)=[N+]([O-])C1(C)C`, in data set [6], the Ratio is 8.
